Key:
[1] = biological target: T1, Proteasome Macropain subunit MB1 (Homo sapiens, UniProt P28074); test: Inhibition of human chymotrypsin-like activity of 20S proteasome using Suc-LLVY-AMC as substrate pre-incubated for 10 mins followed by substrate addition and measured after 1 hr by spectrofluorimetry
T1 sequence (P28074 whole entry): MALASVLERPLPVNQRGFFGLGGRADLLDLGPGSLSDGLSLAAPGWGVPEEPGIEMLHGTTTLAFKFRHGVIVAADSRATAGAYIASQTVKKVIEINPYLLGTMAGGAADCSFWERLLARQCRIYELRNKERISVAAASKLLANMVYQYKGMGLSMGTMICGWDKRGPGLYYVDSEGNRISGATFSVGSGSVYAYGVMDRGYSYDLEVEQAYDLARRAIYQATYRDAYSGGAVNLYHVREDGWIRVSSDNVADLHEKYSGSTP

RPMI-8226 = test: Cytotoxicity against human RPMI8226 cells assessed as cell viability measured after 72 hrs by celltiter96 aqueous cell proliferation assay; type: functional, cell-based; conditions: RPMI-8226, 72 h
Outline: (§1)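 Suspension cells in log phase plated at 5000 (RPMI8226) or 10000 (U266B1) cells per well. Viability read after 72 h by MTS-type CellTiter 96 AQueous One assay on a plate reader. IC50 reported, three repeats.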

U-266 = test: Cytotoxicity against human U266B1 cells assessed as cell viability measured after 72 hrs by celltiter96 aqueous cell proliferation assay; type: functional, cell-based; conditions: U-266, 72 h; outline: as §1

SMILES | IC50 ([1]; read-out: IC50) [nM] | IC50 (RPMI-8226) [nM] | IC50 (U-266) [nM] | IC50 [1]
COC[C@H](NC(=O)c1cc(C)on1)C(=O)N[C@@H](CC(C)C)C(=O)N[C@@H](Cc1ccccc1)C(=O)N[C@@H](CC(C)C)C(=O)[C@@]1(C)CO1 | 30.6 |  |  | 
Cc1cc(C(=O)N[C@@H](Cc2cc3ccccc3[nH]2)C(=O)N[C@@H](CC(C)C)C(=O)N[C@@H](Cc2ccccc2)C(=O)N[C@@H](CC(C)C)C(=O)[C@@]2(C)CO2)no1 | 25.5 |  |  | 
CC(C)C[C@H](NC(=O)[C@H](Cc1cscn1)NC(=O)c1cnccn1)C(=O)N[C@@H](Cc1ccccc1)C(=O)N[C@@H](CC(C)C)C(=O)[C@@]1(C)CO1 | 38.8 |  |  | 
CC(C)C[C@H](NC(=O)[C@H](Cc1ccsc1)NC(=O)CN1CCOCC1)C(=O)N[C@@H](Cc1ccccc1)C(=O)N[C@@H](CC(C)C)C(=O)[C@@]1(C)CO1 | 44.9 | 34.6 | 23.8 | 
Cc1cc(C(=O)N[C@@H](CCc2ccccc2)C(=O)N[C@@H](Cc2ccccn2)C(=O)N[C@@H](Cc2ccccc2)C(=O)N[C@@H](CC(C)C)C(=O)[C@@]2(C)CO2)no1 |  |  |  | Not Active
Cc1cc(C(=O)N[C@@H](CCc2ccccc2)C(=O)N[C@H](C(=O)N[C@@H](Cc2ccccc2)C(=O)N[C@@H](CC(C)C)C(=O)[C@@]2(C)CO2)C2CCCCC2)no1 | 30.8 | 14.7 | 23.2 | 
COC[C@H](NC(=O)c1cc(C)on1)C(=O)NCC(=O)N[C@@H](Cc1ccccc1)C(=O)N[C@@H](CC(C)C)C(=O)[C@@]1(C)CO1 |  |  |  | Not Active
COC[C@H](NC(=O)[C@H](CCc1ccccc1)NC(=O)c1cc(C)on1)C(=O)N[C@@H](Cc1ccccc1)C(=O)N[C@@H](CC(C)C)C(=O)[C@@]1(C)CO1 | 50.9 |  |  | 
Cc1cc(C(=O)N[C@@H](CCc2ccccc2)C(=O)N[C@H](C(=O)N[C@@H](Cc2ccccc2)C(=O)N[C@@H](CC(C)C)C(=O)[C@@]2(C)CO2)[C@@H](C)O)no1 | 48.3 |  |  | 
Cc1cc(C(=O)N[C@@H](CC(C)C)C(=O)N[C@@H](CC(C)C)C(=O)N[C@@H](Cc2ccccc2)C(=O)N[C@@H](CC(C)C)C(=O)[C@@]2(C)CO2)no1 | 41.5 |  |  | 
Cc1cc(C(=O)N[C@H](C(=O)N[C@@H](CC(C)C)C(=O)N[C@@H](Cc2ccccc2)C(=O)N[C@@H](CC(C)C)C(=O)[C@@]2(C)CO2)C2CC2)no1 | 43.1 |  |  | 
CC(C)C[C@H](NC(=O)[C@H](CCc1ccccc1)NC(=O)CN1CCOCC1)C(=O)N[C@@H](Cc1cc2ccccc2s1)C(=O)N[C@@H](CC(C)C)C(=O)[C@@]1(C)CO1 | 37.5 | 86.6 | 80.5 | 
CC(C)C[C@H](NC(=O)[C@H](CCc1ccccc1)NC(=O)CN1CCOCC1)C(=O)N[C@@H](Cc1cscn1)C(=O)N[C@@H](CC(C)C)C(=O)[C@@]1(C)CO1 | 26.8 | 76.9 | 56.5 | 
CC(C)C[C@H](NC(=O)[C@H](Cc1cscn1)NC(=O)c1cc(Cl)ccc1Cl)C(=O)N[C@@H](Cc1ccccc1)C(=O)N[C@@H](CC(C)C)C(=O)[C@@]1(C)CO1 | 64.8 |  |  | 
CC(C)C[C@H](NC(=O)[C@H](CCc1ccccc1)NC(=O)CN1CCOCC1)C(=O)NCC(=O)N[C@@H](CC(C)C)C(=O)[C@@]1(C)CO1 |  |  |  | Not Active
